According to ChEMBL document CHEMBL3097989, “Antimicrobial activity of de novo designed cationic peptides against multi-resistant clinical isolates” (Eur J Med Chem, 2014):

Tests used:
Type in all cases: functional
Klebsiella pneumoniae [1] = experiment: Antibacterial activity against Klebsiella pneumoniae M9170 clinical isolate expressing blaOXA-GIII gene by microdilution test
How it was run: (§1)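 MIC by standard broth microdilution following CLSI recommendations, in Mueller Hinton broth supplemented with Ca²⁺ (20-25mg/L) and Mg²⁺ (10-12.5mg/L); peptides tested against a panel of multi-resistant clinical isolates plus ATCC reference strains.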

Klebsiella pneumoniae [2] = experiment: Antibacterial activity against Klebsiella pneumoniae M9140 clinical isolate expressing blaCIT gene by microdilution test; how it was run: as §1
Acinetobacter sp. [3] = experiment: Antibacterial activity against Acinetobacter sp. M9013 clinical isolate expressing blaOXA-51 and blaIMP gene by microdilution test; how it was run: as §1
Acinetobacter sp. [4] = experiment: Antibacterial activity against Acinetobacter sp. M5949 clinical isolate expressing blaOXA-23 and blaOXA-GVI gene by microdilution test; how it was run: as §1
Acinetobacter sp. [5] = experiment: Antibacterial activity against Acinetobacter sp. M7489 clinical isolate expressing blaOXA-51 and blaTEM gene by microdilution test; how it was run: as §1
Acinetobacter sp. [6] = experiment: Antibacterial activity against Acinetobacter sp. M9665 clinical isolate expressing blaOXA-51 gene by microdilution test; how it was run: as §1
Pseudomonas aeruginosa [7] = experiment: Antibacterial activity against Pseudomonas aeruginosa M7728 clinical isolate expressing blaIMP gene by microdilution test
How it was run: (§2)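 MIC by standard broth microdilution following CLSI recommendations, in Mueller Hinton broth supplemented with Ca²⁺ (20-25 mg/L) and Mg²⁺ (10-12.5 mg/L); ATCC reference strains included in the panel.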

Pseudomonas aeruginosa [8] = experiment: Antibacterial activity against Pseudomonas aeruginosa M7723 clinical isolate expressing blaKPC-2 gene by microdilution test; how it was run: as §2
Pseudomonas aeruginosa [9] = experiment: Antibacterial activity against Pseudomonas aeruginosa M11005 clinical isolate expressing blaKPC-2 gene by microdilution test; how it was run: as §1
Pseudomonas aeruginosa [10] = experiment: Antibacterial activity against Pseudomonas aeruginosa M5470 by microdilution test; how it was run: as §2
Pseudomonas aeruginosa [11] = experiment: Antibacterial activity against Pseudomonas aeruginosa PCOS12 by microdilution test; how it was run: as §2
Enterococcus gallinarum = experiment: Antibacterial activity against Enterococcus gallinarum M2723 clinical isolate expressing vanC1 and vanA gene by microdilution test; how it was run: as §1
Enterococcus faecium [12] = experiment: Antibacterial activity against Enterococcus faecium M2481 clinical isolate expressing vanB gene by microdilution test; how it was run: as §1
Enterococcus faecium [13] = experiment: Antibacterial activity against Enterococcus faecium M6261 by microdilution test; how it was run: as §1
Enterococcus faecium [14] = experiment: Antibacterial activity against Enterococcus faecium PZAP95 by microdilution test; how it was run: as §1
Enterococcus faecalis [15] = experiment: Antibacterial activity against Enterococcus faecalis M6383 clinical isolate expressing vanA gene by microdilution test; how it was run: as §1
Enterococcus faecalis [16] = experiment: Antibacterial activity against Enterococcus faecalis M4992 clinical isolate expressing vanA gene by microdilution test; how it was run: as §1
Enterococcus faecalis [17] = experiment: Antibacterial activity against Enterococcus faecalis M4899 clinical isolate expressing vanB gene by microdilution test; how it was run: as §1
Enterococcus faecalis [18] = experiment: Antibacterial activity against Enterococcus faecalis ATCC 29212 by microdilution test; how it was run: as §1
Staphylococcus hominis = experiment: Antibacterial activity against Staphylococcus hominis M2973 clinical isolate expressing mecA gene by microdilution test; how it was run: as §2
[19] = tested on: Staphylococcus haemolyticus; experiment: Antibacterial activity against Staphylococcus haemolyticus M3014 by microdilution test; how it was run: as §2
[20] = tested on: Staphylococcus haemolyticus; experiment: Antibacterial activity against Staphylococcus haemolyticus M2976 clinical isolate expressing mecA gene by microdilution test; how it was run: as §2
[21] = tested on: Staphylococcus epidermidis; experiment: Antibacterial activity against Staphylococcus epidermidis M2931 by microdilution test; how it was run: as §2
Staphylococcus aureus [22] = experiment: Antibacterial activity against Staphylococcus aureus M6784 clinical isolate expressing mecA gene by microdilution test; how it was run: as §2
Staphylococcus aureus [23] = experiment: Antibacterial activity against Staphylococcus aureus M2832 clinical isolate expressing mecA gene by microdilution test; how it was run: as §2
Staphylococcus aureus [24] = experiment: Antibacterial activity against Staphylococcus aureus M6276 clinical isolate expressing ermA and lnuA gene by microdilution test; how it was run: as §2
Staphylococcus aureus [25] = experiment: Antibacterial activity against Staphylococcus aureus ATCC 29213 by microdilution test; how it was run: as §2
Escherichia coli [26] = experiment: Antibacterial activity against Escherichia coli M5306 clinical isolate expressing blaPER-2, blaCTX-M-2 and blaTEM-1 gene by microdilution test; how it was run: as §1
Escherichia coli [27] = experiment: Antibacterial activity against Escherichia coli PLCA1 clinical isolate expressing blaCTX-M-2 and blaTEM-1 gene by microdilution test; how it was run: as §1
Escherichia coli [28] = experiment: Antibacterial activity against Escherichia coli ATCC 25922 by microdilution test; how it was run: as §1
Klebsiella pneumoniae [29] = experiment: Antibacterial activity against Klebsiella pneumoniae M11245 clinical isolate expressing blaKPC-2 and blaPER-2 gene by microdilution test; how it was run: as §1
Klebsiella pneumoniae [30] = experiment: Antibacterial activity against Klebsiella pneumoniae M1803 clinical isolate expressing blaPER-2, blaCTX-M-2, blaTEM-1, blaSHV and blaOXA-9 gene by microdilution test; how it was run: as §1
Klebsiella pneumoniae [31] = experiment: Antibacterial activity against Klebsiella pneumoniae M9375 clinical isolate expressing blaCTX-M-2, blaTEM-1 and blaSHV-1 gene by microdilution test; how it was run: as §1
Klebsiella pneumoniae [32] = experiment: Antibacterial activity against Klebsiella pneumoniae M9310 clinical isolate expressing blaCTX-M-2, blaTEM-1 and blaSHV-1 gene by microdilution test; how it was run: as §1

Row | Substance | MIC90 (Klebsiella pneumoniae [1]) [µg/mL] | MIC90 (Klebsiella pneumoniae [2]) [µg/mL] | MIC90 (Acinetobacter sp. [3]) [µg/mL] | MIC90 (Acinetobacter sp. [4]) [µg/mL] | MIC90 (Acinetobacter sp. [5]) [µg/mL] | MIC90 (Acinetobacter sp. [6]) [µg/mL] | MIC90 (Pseudomonas aeruginosa [7]) [µg/mL] | MIC90 (Pseudomonas aeruginosa [8]) [µg/mL] | MIC90 (Pseudomonas aeruginosa [9]) [µg/mL] | MIC90 (Pseudomonas aeruginosa [10]) [µg/mL] | MIC90 (Pseudomonas aeruginosa [11]) [µg/mL] | MIC90 (Enterococcus gallinarum) [µg/mL] | MIC90 (Enterococcus faecium [12]) [µg/mL] | MIC90 (Enterococcus faecium [13]) [µg/mL] | MIC90 (Enterococcus faecium [14]) [µg/mL] | MIC90 (Enterococcus faecalis [15]) [µg/mL] | MIC90 (Enterococcus faecalis [16]) [µg/mL] | MIC90 (Enterococcus faecalis [17]) [µg/mL] | MIC90 (Enterococcus faecalis [18]) [µg/mL] | MIC90 (Staphylococcus hominis) [µg/mL] | other results
1 | H-RIVQRIKKWLLKWKKLGY-NH2 | 64 | 32 | 32 | 256 | 64 | 128 | 64 | 32 | 128 | 64 | 64 | 16 | 16 | 16 | 16 | 128 | 128 | 256 | 128 | 4 | MIC90 [19]: 8 µg/mL; MIC90 [20]: 8 µg/mL; MIC90 [21]: 8 µg/mL; MIC90 (Staphylococcus aureus [22]): 32 µg/mL; MIC90 (Staphylococcus aureus [23]): 64 µg/mL; MIC90 (Staphylococcus aureus [24]): 64 µg/mL; MIC90 (Staphylococcus aureus [25]): 32 µg/mL; MIC90 (Escherichia coli [26]): 64 µg/mL; MIC90 (Escherichia coli [27]): 64 µg/mL; MIC90 (Escherichia coli [28]): 32 µg/mL; MIC90 (Klebsiella pneumoniae [29]): 8 µg/mL; MIC90 (Klebsiella pneumoniae [30]): 64 µg/mL; MIC90 (Klebsiella pneumoniae [31]): 16 µg/mL; MIC90 (Klebsiella pneumoniae [32]): 32 µg/mL
2 | H-WPKWWKWKRRWGRKKAKKRRG-NH2 | > 1020 | 1020 | 32 | 256 | 64 | 128 | 128 | 64 | 64 | 128 | 64 | 32 | 32 | 32 | 32 | 128 | 128 | 256 | 64 | 4 | MIC90 [19]: 16 µg/mL; MIC90 [20]: 16 µg/mL; MIC90 [21]: 16 µg/mL; MIC90 (Staphylococcus aureus [22]): 32 µg/mL; MIC90 (Staphylococcus aureus [23]): 32 µg/mL; MIC90 (Staphylococcus aureus [24]): 16 µg/mL; MIC90 (Staphylococcus aureus [25]): 32 µg/mL; MIC90 (Escherichia coli [26]): 256 µg/mL; MIC90 (Escherichia coli [27]): 128 µg/mL; MIC90 (Escherichia coli [28]): 128 µg/mL; MIC90 (Klebsiella pneumoniae [29]): 1020 µg/mL; MIC90 (Klebsiella pneumoniae [30]): > 1020 µg/mL; MIC90 (Klebsiella pneumoniae [31]): 1020 µg/mL; MIC90 (Klebsiella pneumoniae [32]): > 1020 µg/mL
